Assay outcomes deposited in PubChem by several laboratories.
ADAM10 inh – ADAM10 inhibition, QFRET primary screen; recombinant ADAM10, EDANS/DABCYL FRET peptide cleavage, 3 h; inhibition, % at 7 µM; hit rate 0.62% among 370,000;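 active = inhibition above a per-campaign cutoff equal to the mean of compounds falling between control-based bounds plus 3 SD, cut at about 20% in these data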;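 note: 0% = DMSO wells while the 100% control is not disclosed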
Arrestin-AP2 inh – inhibitors of human beta-arrestin and AP2 interaction. FITC-arrestin peptide / GST-AP2 beads, flow cytometry; AP2 beta2 appendage carries R879A mutation. inhibition, % at 10 µM. hit rate 0.31% among 340,000;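 active = inhibition above a set limit, near 3 SD of compounds lacking own fluorescence, cut at about 54% in these data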;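 note: plate controls were DMSO wells for no effect and 5 µM unlabelled arrestin peptide for full effect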
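test system = AP2 appendage R879A on GSH beads | buffer or medium = PBS plus Tween 20 (0.05%) and BSA (0.1%) | incubation = 12 min plus 1 h, RT | detection = bead flow cytometry, FITC channel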
ADAM17 inh – inhibitors of human ADAM17; AID 720648; recombinant ADAM17, EDANS/DABCYL FRET peptide cleavage; P78536; inhibition, % at 6.95 µM; hit rate 0.83% among 370,000;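 active = inhibition above the mean of compounds lying between control limits plus 3 SD, set per campaign, cut at about 8.5% in these data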;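 note: 0% = DMSO-only wells as the low control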
CendR NRP1 mod – NRP-1/CendR interaction modulation; O14786; inhibition, % at 25 µM; FAM-RPARPAR peptide binding to NRP-1, fluorescence polarization; AID 602438; hit rate 0.85% among 360,000;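 active = inhibition or corrected inhibition above about 18%, plus a signal ratio from 0.5 to 1.5, limit read from the data, passing the limit was not always enough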
Target sequence (O14786 whole entry, looked up): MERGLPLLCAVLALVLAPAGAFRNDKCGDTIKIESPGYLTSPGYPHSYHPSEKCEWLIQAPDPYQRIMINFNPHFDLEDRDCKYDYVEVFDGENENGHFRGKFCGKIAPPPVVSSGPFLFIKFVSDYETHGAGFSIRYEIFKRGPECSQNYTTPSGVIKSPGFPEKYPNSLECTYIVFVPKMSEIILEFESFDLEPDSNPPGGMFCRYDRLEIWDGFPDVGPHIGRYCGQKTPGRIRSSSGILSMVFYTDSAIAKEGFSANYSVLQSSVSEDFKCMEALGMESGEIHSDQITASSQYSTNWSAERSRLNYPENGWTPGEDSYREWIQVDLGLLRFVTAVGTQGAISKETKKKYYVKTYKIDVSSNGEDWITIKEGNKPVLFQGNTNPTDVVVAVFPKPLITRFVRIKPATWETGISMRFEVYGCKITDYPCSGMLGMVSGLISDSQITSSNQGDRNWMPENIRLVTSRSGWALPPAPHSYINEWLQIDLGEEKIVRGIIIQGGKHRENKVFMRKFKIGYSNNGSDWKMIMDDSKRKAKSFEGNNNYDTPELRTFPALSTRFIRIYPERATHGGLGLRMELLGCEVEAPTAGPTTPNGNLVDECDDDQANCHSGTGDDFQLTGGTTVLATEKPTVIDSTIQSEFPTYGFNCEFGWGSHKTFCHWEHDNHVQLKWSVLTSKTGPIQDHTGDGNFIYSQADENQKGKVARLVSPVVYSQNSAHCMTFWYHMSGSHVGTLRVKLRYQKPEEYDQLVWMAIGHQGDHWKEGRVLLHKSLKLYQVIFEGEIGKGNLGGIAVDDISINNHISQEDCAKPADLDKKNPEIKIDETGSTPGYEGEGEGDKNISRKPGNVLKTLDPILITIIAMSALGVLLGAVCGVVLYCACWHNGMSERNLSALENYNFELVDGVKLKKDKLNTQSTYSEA
FAS TE block – blocks the thioesterase domain of human fatty acid synthase; recombinant FAS-TE, OMFH fluorogenic substrate, fluorescence endpoint; inhibition, % at 15 µM; hit rate 0.67% among 360,000;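 active = compounds whose normalised, plate-corrected inhibition of enzyme fluorescence in the single-dose primary screen is 50% or more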;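 note: 0% = DMSO with enzyme and 100% = substrate without enzyme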
CaV13 FRET inh – Disruptors of the CACNA1D IQ motif to Ca2+-dependent inactivation inhibitor domain association, primary screening, Förster resonance energy transfer in intact living … | HEK cells, CFP/YFP FRET ICDI-IQ, plate reader, 10 min; percent FRET-ratio fall versus neutral wells | inhibition, % at 12.3 µM | hit rate 0.098% among 340,000 | AID 743397;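 active = mean replicate inhibition of at least 30% and at least 1% of replicates passing that level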;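 note: 0% = median of the neutral control wells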
Numbers without * were called inactive; i = inactive; · = not tested or not shown. Rows were chosen to be rich in hits. Some 2.9% of all compounds tested hit in one or more screens of this group.

SMILES | ADAM10 inh | Arrestin-AP2 inh | ADAM17 inh | CendR NRP1 mod | FAS TE block | CaV13 FRET inh
COc1ccc(COc2cc(-c3cccc(OC)c3)nc3ccc(NC(C)=O)cc23)cc1 | i | 4 | i | 27* | -14 | -6
CN1C[C@@H]2C(c3ccc(Cl)nc3)C3(c4ccc(C#N)cc4)CC2(C3)[C@H]1c1ccccc1 (stereo not given in full) | -7 | 8 | -1 | 21 | 34 | -8
O=C(Cn1cnc2ccccc2c1=O)N/N=C/c1ccc(Br)cc1 | 7 | 12 | -2 | 23* | -2 | -18
COc1ccc(C(=O)NCCNc2nc3c(C)cccc3cc2C#N)cc1 | -165 | 5 | -39 | -55 | 11 | -15
CC1(C)CC(=O)/C(=C\c2cccc([N+](=O)[O-])c2)C(C)(C)N1 | 2 | 8 | 1 | 31* | -2 | -18
CCNC(=O)C1(C)CCCN(Cc2csc(-c3ccccc3)n2)C1 (stereo not given) | -6 | · | 0 | -10 | -4 | -7
COC(=O)[C@]12CCCCC=C1N(Cc1ccc(Cl)cc1Cl)C(=O)[C@H](CC(=O)N1CCN(C(=O)c3ccco3)CC1)C2 | 0 | · | 4 | -2 | 15 | -10
COc1ccccc1Cn1c(=S)[nH]c2cc(C(=O)N3CCCC3)ccc2c1=O | 0 | 15 | -5 | 31* | -1 | -7
COc1ccc(NC(=O)N2CCCC(c3nc(-c4ccc(C(C)C)cc4)no3)C2)cc1 (stereo not given) | 25* | 2 | 11* | -6 | 26 | -4
CCc1ccc(NC(=S)N2CCN(C)CC2)cc1 | 1 | -7 | -3 | 21* | -2 | -6
O=C(O)c1ccc(CSc2nc3c(c(=O)[nH]2)CCC3)cc1 | -15 | · | -5 | -7 | -3 | -6
COc1cccc(C(=O)Nc2cc(C(=O)NCc3ccc(C)cc3)ccc2N2CCC3(CC2)CC(c2ccccc2)=NO3)c1 | -3 | 1 | 1 | 13 | 43 | -5
Cc1ccccc1Nc1nc(N)nc(COC(=O)CC2CC3CCC2C3)n1 (stereo not given) | 6 | 0 | 3 | 27* | 7 | -5
Cc1ccc(CN2CCN(Cc3c(C)nn(C(C)C)c3C)CC2CCO)o1 (stereo not given) | 4 | 4 | -13 | 18* | -5 | -4
Cc1c(C(=O)OCC2CCCO2)[nH]c2c1C(=O)CC(c1ccc(N(C)C)cc1)C2 (stereo not given) | 21* | 23 | 4 | -11 | 2 | -10
COC/C=C/C1=CC2=CC(=O)C(C)(OC(=O)c3cnc4ccccc4n3)C(=O)C2=CN1Cc1ccccc1 (stereo not given) | -4 | 12 | -2 | 25* | 1 | -11
C=CCn1c(SCc2ccc(C#N)cc2)nnc1-c1ccco1 | 0 | · | 1 | · | · | ·
Cc1ccccc1C(=O)N(C)[C@H]1C[C@H]2c3[nH]c4c(-c5ccc6c(c5)OCO6)cccc4c3CCN2C[C@H]1[C@H](C)O | 9 | · | 2 | · | · | ·
Cc1ccc(SCC(=O)OCC(=O)N(C)C2CCS(=O)(=O)C2)cc1C (stereo not given) | -5 | -18 | -2 | 51* | -4 | -5
C#CCN(Cc1ccco1)C(=O)c1nnc2c3ccccc3n(S(=O)(=O)c3ccc(C)cc3)c2n1 | -42 | · | -8 | · | · | -4
C[C@H](NC(=O)[C@@H]1CCCN1C(=O)OC(C)(C)C)c1ccccc1 | -9 | · | -4 | 15 | -7 | -6
O=C(NNC(=O)c1cc(Br)ccc1O)c1csc(N2CCOCC2)n1 | · | 6 | · | 5 | 8 | ·
CCOC(=O)[C@@H]1[C@H]2COc3cc(OC)ccc3[C@H]2N2C(=O)N(c3cccc(F)c3)C(=O)[C@@]12C | 11 | -2 | -1 | 25* | 32 | -6
CC(C)NC(=O)C1(C)CCN1C(=O)C(c1ccccc1)c1ccccc1 (stereo not given) | -10 | · | -5 | -4 | -5 | -4
C#CCNC(=O)C1=C[C@@H](C2CCCCC2)C[C@@H](OCc2ccc(CO)cc2)O1 | 8 | 3 | 2 | 28* | 4 | -12
SMILES | ADAM10 inh | Arrestin-AP2 inh | ADAM17 inh | CendR NRP1 mod | FAS TE block | CaV13 FRET inh
CCN(C(=O)CSc1nnc(-c2cccc(F)c2)n1N)c1c(N)n(Cc2ccccc2)c(=O)[nH]c1=O | -13 | 3 | -3 | -8 | -6 | -6
O=C(Cc1cc(=O)[nH][nH]1)N/N=C/c1ccccc1C(F)(F)F | 5 | · | 3 | · | · | ·
CCN(CC(=O)Nc1ccc(OC)cc1)C(=O)c1ccc2c(c1)NC(=O)CS2 | -6 | -9 | -2 | 0 | -5 | -13
O=C(Cn1ccc(NC(=O)OCc2ccccc2)nc1=O)NCc1ccc2[nH]ccc2c1 | 3 | 2 | 1 | 24* | -6 | -4
CCOC(=O)C1=CCN(S(=O)(=O)c2ccccc2F)C1c1ccc(Br)cc1 (stereo not given) | -3 | · | 2 | · | · | -3
O=c1cc(CSc2n[nH]c(-c3ccncc3)n2)nc2sccn12 | 1 | -2 | -1 | 24* | -8 | -6
CC(=O)NC1CCCCN(Cc2ccc(Cl)cc2)C1=O (stereo not given) | -3 | · | 1 | · | · | ·
COc1ccc(-n2nnc3c(SCC(=O)NCc4ccco4)ncnc32)cc1 | -11 | 20 | -1 | 36* | -14 | -5
COC(=O)C[C@H]1c2cc(F)cc(F)c2S(=O)(=O)N1C1CCN(Cc2ccccc2)CC1 | -6 | -6 | -3 | 27* | -7 | -11
O=c1c(-n2cncn2)c[nH]n1-c1cccc(Cl)n1 | -4 | -8 | -2 | 18* | -7 | 1
Cn1nc(C(F)(F)F)c(C#N)c1N1CCN(c2cccc(C(F)(F)F)c2)CC1 | -7 | -7 | -3 | 39* | 39 | ·
COC(=O)c1[nH]c2c(c1C)C(=O)CC(c1cccc(OC)c1)C2 (stereo not given) | 1 | 4 | -3 | 0 | 4 | -18
Cc1nn(C(C)C(=O)NC2CCCCC2)c(=O)c2nn(-c3ccccc3)c(C)c12 (stereo not given) | 5 | -9 | -2 | 3 | -4 | -3
COc1ccc(C)cc1S(=O)(=O)NCC(c1ccc2c(c1)OCO2)N1CCN(C)CC1 (stereo not given) | -7 | -2 | -2 | -8 | -1 | -4
CC(C)(C)OC(=O)N1CC2(CCCCC2)CC1Cc1ccc(C(F)(F)F)cc1 (stereo not given) | 0 | · | 3 | -3 | 14 | -8
Nc1nc(=O)n(C2CCCO2)cc1Br (stereo not given) | -8 | 1 | -1 | -20 | 1 | -8
CCn1c(=O)c(C(=O)NCc2ccccc2)c(O)c2ccccc21 | -8 | 1 | -1 | -6 | 22 | -5
CC(C)CN1CCC(=O)N([C@H](CSc2ccc(Br)cc2)Cc2ccccc2)CC1 | 13 | -1 | 3 | 24* | 22 | -5
CCC(=O)c1ccc(OCC(O)CN(CCc2ccccc2)Cc2ccccc2)cc1 (stereo not given) | 18 | 36 | 9.3* | 9 | 32 | ·
CCn1cc(/C=C(\NC(=O)c2ccc(OC)cc2)C(=O)NCCCn2ccnc2)c2ccccc21 | -4 | · | -4 | -4 | -6 | -7
CC(=O)C[C@H]1c2cc(C(F)(F)F)ccc2S(=O)(=O)N1C1CCCCC1 | 3 | 3 | -3 | 27* | 0 | -5
O=[N+]([O-])c1cccc(C=Nc2cc3c(cc2Br)OCCO3)c1 | 3 | 10 | 2 | 27* | 2 | -5
